# The list is a sample of the results.
# PGC1a Ac signal = raises PGC1a acetylation signal in U2OS cells; U2OS PGC1a acetylation AlphaScreen, overnight; activation, % at 15.6 µM; 350,000 compounds, 0.21% hits; AID 651723;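 active means every replicate reaching activation of at least 50%, whatever the mean replicate activation; inconclusive means replicates that disagree or another doubt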;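 further: hits raise the AlphaScreen acetylation signal above neutral controls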
#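 detection = AlphaScreen lysate read | assay system = U2OS cells expressing flag-PGC1a plus GCN5 | input = 7000 cells/well | dosing = one concentration | times = compound overnight at 37 °C, each detection step 1 h RT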
# Hep G6PC suppr = PGC-1a acetylation activator altering hepatocyte G6PC expression; primary mouse hepatocytes, G6PC mRNA qPCR, forskolin; shares compounds with PGC1a Ac signal; 240 tested, under 10 active; AID 743463; G6PC suppression (normalized activity, % of positive control; higher = more suppression), % at 26 µM;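 active means dose curves showing G6PC suppression whose half-maximal dose is at most twice the top valid dose; inconclusive means flat curves with moderate negative activity, or unreliable fits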;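 further: G6PC expression relative to GAPDH housekeeping gene as delta delta Ct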
# Hep PCK1 suppr = PGC-1a acetylation activator altering hepatocyte PCK1 expression; PCK1 expression decrease, unspecified at 26 µM; primary mouse hepatocytes, PCK1 mRNA qPCR, forskolin-stimulated; 230 tested, under 10 active; shares compounds with PGC1a Ac signal; AID 743465;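 active means compounds lowering PCK1 expression whose fitted half-maximal concentration is at most twice the top tested dose; inconclusive means flat fit with moderate opposite-direction effect, or poor fit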;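 further: higher delta delta Ct means lower PCK1 expression so positive values indicate hits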
# Hep PGC-1a down = hepatocyte PGC-1a expression change via PGC-1a acetylation activation; shares compounds with PGC1a Ac signal; 240 tested, under 10 active; max activity (PGC-1a expression decrease), %; primary mouse hepatocytes, PGC-1a mRNA qPCR, forskolin; top dose 26 µM;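 active means compound lowering PGC-1a expression with fitted half-maximal concentration at most twice its top tested dose; inconclusive means flat curve with moderate opposite-direction effect, or poor fit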
# Numbers stand for hits; . = inactive; ? = inconclusive; / = no result shown.
SMILES,PGC1a Ac signal,Hep G6PC suppr,Hep PCK1 suppr,Hep PGC-1a down
O=C(COC(=O)c1ccccc1C(=O)c1ccc(Cl)c([N+](=O)[O-])c1)NC1CCCCCC1,160,/,/,/
O=C(N/N=C/c1ccc([N+](=O)[O-])o1)c1cc2ccccc2o1,329,/,/,/
CCCn1c(-c2ccccc2)cc(SC)c(C#N)c1=O,.,/,/,/
O=S(=O)(/C(=C\c1ccc(C(F)(F)F)cc1)c1nc2ccccc2[nH]1)c1ccccc1,.,/,/,/
COc1cc(C=C(C(C)=O)C(C)=O)ccc1O,.,/,/,/
Cn1c(CO)cnc1SCC(=O)c1ccc(Cl)cc1,.,/,/,/
COC(=O)c1cc(S(=O)(=O)N2CCN(c3ccc(C(C)=O)cc3)CC2)c[nH]1,?,.,.,.
Oc1ccc(/C=N/Nc2nc(-c3ccc(Cl)cc3)cc(C(F)(F)F)n2)cc1,.,/,/,/
O=C(COc1ccc(Cl)cc1Cl)NCCCN1CCOCC1,.,/,/,/
CCCCSCCCNC(=O)c1cn(C)c2ccc(S(=O)(=O)N3CCCC3)cc2c1=O,.,/,/,/
Cc1ccc(S(=O)(=O)N[C@H]2C=C[C@H](CC(=O)NCCN3CCCCC3)O[C@H]2CO)cc1,.,/,/,/
CCOC(=O)CCS(=O)(=O)c1nc(-c2ccccc2)cc(C(F)(F)F)n1,.,/,/,/
O=C(NCc1cccnc1)C1CC(=O)N(C2CCCCC2)C1 (configuration not stated),.,/,/,/
CCOC(=O)C(C)n1cnc2c(nnn2-c2ccc(C)cc2)c1=O (configuration not stated),.,.,.,?
C[C@@H]1CN([C@H](C)CO)C(=O)Cc2cc(NC(=O)Nc3ccccc3)ccc2O[C@H]1CN(C)Cc1ccccc1,.,/,/,/
CNC[C@@H]1OCCCC[C@H](C)Oc2ccc(NS(=O)(=O)c3cccs3)cc2C(=O)N([C@H](C)CO)C[C@@H]1C,.,/,/,/
COc1ccc(NC(=O)N[C@H]2CC[C@@H](CCn3cc(-c4ccccc4F)nn3)O[C@H]2CO)cc1,.,/,/,/
O=S(=O)(c1ccc(Cl)cc1)N1[C@@H]2CNC[C@H]1C2c1ccc(-c2cccc(F)c2)cc1 (some centres not stated),80,.,.,.
CSc1nc2c(c(=O)[nH]c(=O)n2C)n1Cc1ccccc1,.,/,/,/
O=C(Nc1ccc(N2CCN(Cc3ccccc3F)CC2)cc1)c1ccc([N+](=O)[O-])o1,.,/,/,/
O=C(CC1CC1)N[C@H]1CC[C@H](CCNS(=O)(=O)c2ccc(Cl)cc2)O[C@H]1CO,.,/,/,/
CC(C)(C)c1ccc(OCCSc2nc3ccccc3n2CC(=O)O)cc1,.,/,/,/
COc1ccc(CCN2C(=O)CC(C(C)c3ccccc3)C2=O)cc1OC (configuration not stated),.,/,/,/
O=C(c1cc2ccccc2o1)N1CC=C(c2ccccc2)CC1,.,/,/,/
CC(=O)N(C)C[C@H]1Oc2cc(-c3ccc(C#N)cc3)ccc2S(=O)(=O)N([C@@H](C)CO)C[C@@H]1C,.,/,/,/
CCC(=O)N1C[C@H](C)[C@@H](OC)CN(C)C(=O)c2ccc(NC(=O)Nc3ccccc3)cc2OC[C@@H]1C,.,/,/,/
CS(=O)c1nc(-c2ccc(Br)cc2)cc(-c2ccccc2)c1C#N (configuration not stated),.,/,/,/
CC(C)(C)c1ccc(-n2nc(C#N)c(Cl)cc2=O)cc1,.,/,/,/
CCC(C)C(NC(=O)C1CCC(C)CC1)C(=O)NCc1cccnc1 (configuration not stated),55,/,/,/
